Test results taken from ChEMBL document CHEMBL2390884, “Design, synthesis and antiproliferative activity studies of novel 1,2,3-triazole-dithiocarbamate-urea hybrids” (Eur J Med Chem, 2013).

What was measured:
Format in all cases: functional
[1] = system: MGC-803; assay: Cell cycle arrest in human MGC803 cells assessed as reduction in S phase accumulation after 12 to 24 hrs by propidium iodide staining-based flow cytometry
Procedure, shortened: (§1)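 Exponentially growing MGC-803 cells (5×10^5) treated at 0, 0.25, 0.5 or 1.0 µmol/L for 12 or 24 h; cells collected, fixed in ice-cold 70% ethanol, treated with buffer containing RNAse A and 0.1% Triton X-100, stained with PI; DNA content analysed by flow cytometry to give percentages of cells in G1, S and G2/M phases.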

[2] = system: MGC-803; assay: Cell cycle arrest in human MGC803 cells assessed as accumulation at G2/M phase at 0.25 to 1 uM by propidium iodide staining-based flow cytometry; settings: TDE = time-dependent effect; procedure, shortened: as §1
[3] = system: MGC-803; assay: Cell cycle arrest in human MGC803 cells assessed as accumulation at S phase at 0.25 uM after 24 hrs by propidium iodide staining-based flow cytometry; procedure, shortened: as §1
[4] = system: MGC-803; assay: Cell cycle arrest in human MGC803 cells assessed as accumulation at S phase at 1 uM after 12 hrs by propidium iodide staining-based flow cytometry; procedure, shortened: as §1
[5] = system: MGC-803; assay: Cell cycle arrest in human MGC803 cells assessed as accumulation at G0/G1 phase at 0.5 uM after 24 hrs by propidium iodide staining-based flow cytometry; procedure, shortened: as §1
[6] = system: MGC-803; assay: Cell cycle arrest in human MGC803 cells assessed as accumulation at G0/G1 phase at 1 uM after 24 hrs by propidium iodide staining-based flow cytometry; procedure, shortened: as §1
[7] = system: MGC-803; assay: Cell cycle arrest in human MGC803 cells assessed as accumulation at G0/G1 phase at 0.5 uM after 12 hrs by propidium iodide staining-based flow cytometry; procedure, shortened: as §1
[8] = system: MGC-803; assay: Induction of apoptosis in human MGC803 cells assessed as necrotic cells at 0.25 uM after 12 hrs by AnnexinV-FITC/propidium iodide staining-based flow cytometry (reference value: 2.4 %)
[9] = system: MGC-803; assay: Induction of apoptosis in human MGC803 cells assessed as early apoptotic cells at 1 uM after 12 hrs by AnnexinV-FITC/propidium iodide staining-based flow cytometry (reference value: 2.8 %)
[10] = system: MGC-803; assay: Induction of apoptosis in human MGC803 cells assessed as early apoptotic cells at 0.5 uM after 12 hrs by AnnexinV-FITC/propidium iodide staining-based flow cytometry (reference value: 2.8 %)
[11] = system: MGC-803; assay: Induction of apoptosis in human MGC803 cells assessed as early apoptotic cells at 0.25 uM after 12 hrs by AnnexinV-FITC/propidium iodide staining-based flow cytometry (reference value: 2.8 %)
[12] = system: MGC-803; assay: Induction of apoptosis in human MGC803 cells assessed as viable cells at 1 uM after 12 hrs by AnnexinV-FITC/propidium iodide staining-based flow cytometry (reference value: 91.9 %); settings: MGC-803, 12 h, read-out: Activity

For `CC(C)NC(=O)N1CCN(C(=S)SCc2cn(Cc3ccc(F)cc3)nn2)CC1`, the Activity [1] was “Dose-dependent effect”, the Activity [2] was “tde” and the Activity [3] was 25.21%. The Activity [4] was 12.65%, the Activity [5] was 4.91% and the Activity [6] was 2.32%. For the same compound, the Activity [7] was 22.18%, the Activity [8] was 0.5% and the Activity [9] was 31.4%. For the same compound, the Activity [10] was 17.2%, the Activity [11] was 9.2% and the viability at 1 µM [12] was 65%.
